From ChEMBL document CHEMBL4368918, “Structure-Based Design of Inhibitors Selective for Human Proteasome β2c or β2i Subunits” (J Med Chem, 2019)

What was measured:
[1] = molecular target: T1, Proteasome subunit beta type-8 (Homo sapiens, UniProt P28062); assay: Inhibition of 20S immunoproteasome beta 5 in human Raji cell lysates after 1 hr by competitive ABPP assay; assay type: subcellular, Lysate
T1 sequence (P28062 whole entry): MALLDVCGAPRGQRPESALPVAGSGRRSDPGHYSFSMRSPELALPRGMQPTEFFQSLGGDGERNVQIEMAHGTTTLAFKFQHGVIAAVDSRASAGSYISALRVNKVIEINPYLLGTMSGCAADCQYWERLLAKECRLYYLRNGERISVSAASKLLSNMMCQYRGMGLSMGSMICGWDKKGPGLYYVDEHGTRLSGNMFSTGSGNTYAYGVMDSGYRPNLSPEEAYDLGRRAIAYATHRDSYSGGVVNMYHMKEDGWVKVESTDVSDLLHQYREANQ

[2] = molecular target: T2, Proteasome Macropain subunit MB1 (Homo sapiens, UniProt P28074); assay: Inhibition of 20S constitutive proteasome beta 5 chymotrypsin-like activity in human Raji cell lysates after 1 hr by competitive ABPP assay; assay type: subcellular, Lysate
T2 sequence (P28074 whole entry): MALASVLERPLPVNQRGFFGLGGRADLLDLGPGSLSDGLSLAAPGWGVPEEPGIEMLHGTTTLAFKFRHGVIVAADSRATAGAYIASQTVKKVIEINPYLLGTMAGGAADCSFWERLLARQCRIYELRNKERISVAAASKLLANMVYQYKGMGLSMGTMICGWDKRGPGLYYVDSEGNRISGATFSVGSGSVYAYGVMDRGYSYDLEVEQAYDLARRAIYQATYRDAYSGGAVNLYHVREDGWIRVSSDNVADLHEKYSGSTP

[3] = molecular target: T3, Proteasome subunit beta type-9 (Homo sapiens, UniProt P28065); assay: Inhibition of 20S immunoproteasome beta 1 in human Raji cell lysates after 1 hr by competitive ABPP assay; assay type: subcellular, Lysate
T3 sequence (P28065 whole entry): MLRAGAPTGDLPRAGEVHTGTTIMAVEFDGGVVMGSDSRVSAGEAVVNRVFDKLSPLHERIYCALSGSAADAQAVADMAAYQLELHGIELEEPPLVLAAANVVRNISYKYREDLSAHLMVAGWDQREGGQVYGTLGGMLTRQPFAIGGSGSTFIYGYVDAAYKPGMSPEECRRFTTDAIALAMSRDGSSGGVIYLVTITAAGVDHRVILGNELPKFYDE
Method in brief: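 Raji cells were sonicated in 3 volumes of Tris pH 7.5 lysis buffer containing DTT, MgCl₂, sucrose, 2 mM ATP and 0.05% digitonin. Lysate (5 μg protein, in buffer with 2 mM ATP and glycerol) was preincubated with inhibitor for 1 h at 37 °C, then with a cocktail of three fluorescent ABPs for 1 h. […] In-gel fluorescence densitometry was normalized to mock. IC50 came from the mean of three experiments.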

[4] = molecular target: T4, Proteasome subunit beta type-6 (Homo sapiens, UniProt P28072); assay: Inhibition of 20S constitutive proteasome beta 1 caspase-like activity in human Raji cell lysates after 1 hr by competitive ABPP assay; assay type: subcellular, Lysate
T4 sequence (P28072 whole entry): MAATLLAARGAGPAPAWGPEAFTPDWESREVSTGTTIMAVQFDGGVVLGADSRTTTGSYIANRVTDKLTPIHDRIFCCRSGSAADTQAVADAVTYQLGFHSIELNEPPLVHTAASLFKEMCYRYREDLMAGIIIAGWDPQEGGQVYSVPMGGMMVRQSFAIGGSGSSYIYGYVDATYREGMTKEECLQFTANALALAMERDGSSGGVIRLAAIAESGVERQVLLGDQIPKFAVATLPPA
Method in brief: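 Raji cells were sonicated in 3 volumes of Tris pH 7.5 lysis buffer containing DTT, MgCl₂, sucrose, 2 mM ATP and 0.05% digitonin. Lysate (5 μg protein, in buffer with 2 mM ATP and glycerol) was preincubated with inhibitor for 1 h at 37 °C, then with a cocktail of three fluorescent ABPs for 1 h. In-gel fluorescence densitometry was normalized to mock. IC50 came from the mean of three experiments.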

[5] = molecular target: T2, Proteasome Macropain subunit MB1; assay: Inhibition of 20S constitutive proteasome beta 5 chymotrypsin-like activity in human RPMI8226 cell lysates after 1 hr by coomassie brilliant blue staining-based fluorescence assay; assay type: subcellular, Lysate
Method in brief: (§1)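 Cells at (5–8)×10⁵ cells/mL were exposed to inhibitor for 1 h at 37 °C, washed in PBS and lysed on ice for 1 h in digitonin/ATP buffer. Residual activity was read by cocktail-ABP labeling, SDS-PAGE and fluorescence densitometry relative to mock, with Coomassie staining correcting for loading. IC50 came from three independent experiments.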

[6] = molecular target: T5, Proteasome subunit beta type-10 (Homo sapiens, UniProt P40306); assay: Inhibition of 20S immunoproteasome beta 2 (unknown origin) by cell based ABPP assay
T5 sequence (P40306 whole entry): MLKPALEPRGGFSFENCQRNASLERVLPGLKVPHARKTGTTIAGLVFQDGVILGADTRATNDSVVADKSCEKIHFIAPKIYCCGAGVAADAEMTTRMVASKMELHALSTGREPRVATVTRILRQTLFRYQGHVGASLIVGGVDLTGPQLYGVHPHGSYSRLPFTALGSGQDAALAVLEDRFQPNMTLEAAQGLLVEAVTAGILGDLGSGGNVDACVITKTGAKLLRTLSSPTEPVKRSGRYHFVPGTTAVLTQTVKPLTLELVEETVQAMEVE
Method in brief: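 Living RPMI-8226 cells, (5–8) ×10^5 cells/mL, exposed to inhibitor 1 h at 37 °C, washed, lysed in digitonin buffer 1 h on ice; residual activity labelled with cocktail ABPs, SDS-PAGE in-gel fluorescence, bands divided by mock, Coomassie staining to correct loading. IC50 from mean of three independent experiments.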

[7] = molecular target: T3, Proteasome subunit beta type-9; assay: Inhibition of 20S immunoproteasome beta 1 in human RPMI8226 cell lysates after 1 hr by coomassie brilliant blue staining-based fluorescence assay; assay type: subcellular, Lysate
Method in brief: as §1, with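 “Living RPMI-8226 cells were grown in RPMI-1640 with 10% FCS. Cells” for “Cells”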

[8] = molecular target: T5, Proteasome subunit beta type-10; assay: Inhibition of 20S immunoproteasome beta 2 in human RPMI8226 cell lysates after 1 hr by coomassie brilliant blue staining-based fluorescence assay; assay type: subcellular, Lysate
[9] = molecular target: T5, Proteasome subunit beta type-10; assay: Inhibition of 20S immunoproteasome beta 2 in human Raji cell lysates after 1 hr by competitive ABPP assay; assay type: subcellular, Lysate
[10] = molecular target: T1, Proteasome subunit beta type-8; assay: Inhibition of 20S immunoproteasome beta 5 in human RPMI8226 cell lysates after 1 hr by coomassie brilliant blue staining-based fluorescence assay; assay type: subcellular, Lysate
Method in brief: as §1, with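 “Living RPMI-8226 cells were grown in RPMI-1640 with 10% FCS. Cells” for “Cells”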

[11] = molecular target: T6, Proteasome subunit beta type-7 (Homo sapiens, UniProt Q99436); assay: Inhibition of 20S constitutive proteasome beta 2 trypsin-like activity in human RPMI8226 cell lysates after 1 hr by coomassie brilliant blue staining-based fluorescence assay; assay type: subcellular, Lysate
T6 sequence (Q99436 whole entry): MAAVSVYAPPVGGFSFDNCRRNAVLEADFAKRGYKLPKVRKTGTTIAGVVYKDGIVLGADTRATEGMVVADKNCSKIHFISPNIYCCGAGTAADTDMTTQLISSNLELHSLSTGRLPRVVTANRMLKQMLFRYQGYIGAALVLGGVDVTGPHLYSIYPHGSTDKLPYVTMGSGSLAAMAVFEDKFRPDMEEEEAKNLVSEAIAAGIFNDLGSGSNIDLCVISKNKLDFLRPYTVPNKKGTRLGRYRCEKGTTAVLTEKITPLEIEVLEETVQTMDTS

Homo sapiens [12] = species on record: Homo sapiens; assay: Selectivity ratio of IC50 for 20S immunoproteasome beta 2 in human Raji cell lysates to IC50 for 20S constitutive proteasome beta 2 trypsin-like activity in human Raji cells; assay type: cell-based
Homo sapiens [13] = species on record: Homo sapiens; assay: Selectivity ratio of IC50 for 20S immunoproteasome beta 1 in human Raji cell lysates to IC50 for 20S constitutive proteasome beta 2 trypsin-like activity in human Raji cells; assay type: cell-based
Homo sapiens [14] = species on record: Homo sapiens; assay: Selectivity ratio of IC50 for 20S immunoproteasome beta 5 in human Raji cell lysates to IC50 for 20S constitutive proteasome beta 2 trypsin-like activity in human Raji cells; assay type: cell-based
Homo sapiens [15] = species on record: Homo sapiens; assay: Selectivity ratio of IC50 for 20S constitutive proteasome beta 1 caspase-like activity in human Raji cell lysates to IC50 for 20S constitutive proteasome beta 2 trypsin-like activity in human Raji cells; assay type: cell-based
Homo sapiens [16] = species on record: Homo sapiens; assay: Selectivity ratio of IC50 for 20S immunoproteasome beta 2 (unknown origin) to IC50 for 20S constitutive proteasome beta 2 trypsin-like activity (unknown origin)
Homo sapiens [17] = species on record: Homo sapiens; assay: Selectivity ratio of IC50 for 20S constitutive proteasome beta 5 chymotrypsin-like activity in human Raji cell lysates to IC50 for 20S constitutive proteasome beta 2 trypsin-like activity in human Raji cells; assay type: cell-based

Row | SMILES | IC50 [1] [µM] | IC50 [2] [µM] | IC50 [3] [µM] | IC50 [4] [µM] | IC50 [5] [µM] | IC50 [6] [µM] | IC50 [7] [µM] | IC50 [8] [µM] | IC50 [9] [µM] | IC50 [10] [µM] | IC50 [11] [µM] | Ratio IC50 (Homo sapiens [12]) | Ratio IC50 (Homo sapiens [13]) | Ratio IC50 (Homo sapiens [14]) | Ratio IC50 (Homo sapiens [15]) | Ratio IC50 (Homo sapiens [16]) | Ratio IC50 (Homo sapiens [17])
1 | COc1ccc(C[C@H](NC(=O)[C@H](C)NC(=O)CN2CCOCC2)C(=O)N[C@@H](C[C@@H]2CCC[C@H]3CCCC[C@H]32)C(=O)[C@@]2(C)CO2)cc1 | 28.4 | > 100 | > 100 | 53 | – | – | – | – | – | – | – | – | – | – | – | – | –
2 | COc1ccc(C[C@H](NC(=O)[C@H](C)NC(=O)CN2CCOCC2)C(=O)N[C@@H](C[C@H]2CCCC3CCCCC32)C(=O)[C@@]2(C)CO2)cc1 (some centres not stated) | > 100 | > 100 | > 100 | > 100 | – | – | – | – | – | – | – | – | – | – | – | – | –
3 | COc1ccc(C[C@H](NC(=O)[C@H](C)NC(=O)CN2CCOCC2)C(=O)N[C@@H](C[C@H]2CCC[C@@H]3CCCC[C@@H]32)C(=O)[C@@]2(C)CO2)cc1 | > 100 | > 100 | > 100 | > 100 | – | – | – | – | – | – | – | – | – | – | – | – | –
4 | CC(C)C[C@H](NC(=O)[C@H](Cc1ccccc1)N=[N+]=[N-])C(=O)N[C@H](C(=O)N[C@H](/C=C/S(C)(=O)=O)Cc1ccc(CN)cc1)[C@@H](C)O | 2.1 | 0.75 | > 100 | > 100 | > 10 | 0.33 | > 10 | > 10 | 0.11 | > 10 | – | – | – | – | – | – | –
5 | COC[C@H](NC(=O)[C@H](CC(C)C)NC(=O)c1cnc(C)s1)C(=O)N[C@H](/C=C/S(C)(=O)=O)Cc1ccc(CN)cc1 | 57.1 | 45.3 | > 100 | > 100 | > 10 | > 1 | > 10 | > 10 | 4 | > 10 | > 10 | 52 | > 1300 | 740 | > 1300 | > 14 | 590
6 | COc1ccc(C[C@H](NC(=O)[C@H](C)NC(=O)CN2CCOCC2)C(=O)N[C@@H](CCC2CCCCC2)C(=O)[C@@]2(C)CO2)cc1 | – | 5 | > 100 | > 100 | – | – | – | – | – | – | – | – | – | – | – | – | –
7 | COc1ccc(C[C@H](NC(=O)[C@H](C)NC(=O)CN2CCOCC2)C(=O)N[C@@H](C[C@@H]2CCCC3CCCCC32)C(=O)[C@@]2(C)CO2)cc1 (some centres not stated) | > 100 | > 100 | > 100 | > 100 | – | – | – | – | – | – | – | – | – | – | – | – | –
8 | CC(C)C[C@H](NC(=O)[C@H](Cc1ccccc1)N=[N+]=[N-])C(=O)N[C@@H](CO)C(=O)N[C@H](/C=C/S(C)(=O)=O)Cc1ccc(CN)cc1 | 2.2 | 1.4 | > 100 | > 100 | > 10 | 0.525 | > 10 | > 10 | 0.23 | > 10 | – | – | – | – | – | – | –
9 | COc1ccc(C[C@H](NC(=O)[C@H](C)NC(=O)CN2CCOCC2)C(=O)N[C@@H](C[C@@H]2CCCc3ccccc32)C(=O)[C@@]2(C)CO2)cc1 | > 100 | > 100 | > 100 | > 100 | – | – | – | – | – | – | – | – | – | – | – | – | –
10 | COC1CCC(C[C@H](NC(=O)c2cnc(C)s2)C(=O)N[C@@H](CC(C)C)C(=O)N[C@H](/C=C/S(C)(=O)=O)Cc2ccc(CN)cc2)CC1 (some centres not stated) | > 100 | > 100 | > 100 | > 100 | > 10 | > 1 | > 10 | > 10 | 3.1 | > 10 | > 10 | 7 | > 220 | > 220 | > 220 | > 4 | > 220
11 | COc1ccc(C[C@H](NC(=O)[C@H](C)NC(=O)CN2CCOCC2)C(=O)N[C@@H](C[C@H]2CCCc3ccccc32)C(=O)[C@@]2(C)CO2)cc1 | > 100 | > 100 | > 100 | > 100 | – | – | – | – | – | – | – | – | – | – | – | – | –
12 | COc1ccc(C[C@H](NC(=O)[C@H](C)NC(=O)CN2CCOCC2)C(=O)N[C@@H](CC2CCCC3CCCCC32)C(=O)[C@@]2(C)CO2)cc1 (some centres not stated) | > 100 | > 100 | > 100 | > 100 | – | – | – | – | – | – | – | – | – | – | – | – | –
13 | Cc1ncc(C(=O)N[C@@H](CC2CCCCC2)C(=O)N[C@@H](CC(C)C)C(=O)N[C@H](/C=C/S(C)(=O)=O)Cc2ccc(CN)cc2)s1 | > 100 | > 100 | > 100 | > 100 | > 10 | 0.54 | > 10 | > 10 | 0.42 | > 10 | > 10 | 6 | > 1500 | > 1500 | > 1500 | 30 | > 1500
